Reference: ChEMBL document CHEMBL2321659, “Design, synthesis, and biological evaluation of indenoisoquinoline rexinoids with chemopreventive potential” (J Med Chem, 2013)

System: not listed separately
Test: Cytotoxicity against African green monkey COS1 cells assessed as cell survival
Format: cell-based
Set-up: concentration or dose not given beside the values
Conditions: chlorocebus aethiops, COS-1 cells; read-out: Activity

Compound	viability [%]
O=C1c2ccccc2-c2c1c1ccc(Br)cc1c(=O)n2CCCN1CCOCC1	100
NCCCn1c2c(c3ccc([N+](=O)[O-])cc3c1=O)C(=O)c1ccccc1-2	32.1
O=C1c2ccccc2-c2c1c1ccccc1c(=O)n2CCCn1ccnc1	100
CN(C)c1ccc2c3c(n(CCCN)c(=O)c2c1)-c1ccccc1C3=O	30.6
Cc1cc2c(cc1C1(c3ccc(C(=O)O)cn3)CC1)C(C)(C)CCC2(C)C	84.3
CN(C)CCCn1c2c(c3ccc([N+](=O)[O-])cc3c1=O)C(=O)c1ccccc1-2	83.7
NCCCn1c2c(c3ccc(C(=O)O)cc3c1=O)C(=O)c1ccccc1-2	83.7
COC(=O)c1ccc2c3c(n(CCCN)c(=O)c2c1)-c1ccccc1C3=O	55
COC(=O)/C=C/c1ccc2c3c(n(CCCN)c(=O)c2c1)-c1ccccc1C3=O	90.4
CNc1ccc2c3c(n(CCCN)c(=O)c2c1)-c1ccccc1C3=O	45.9
CNCCCn1c2c(c3ccc([N+](=O)[O-])cc3c1=O)C(=O)c1ccccc1-2	33.1
CNCCCn1c2c(c3ccc(N)cc3c1=O)C(=O)c1ccccc1-2	53

Biological target: T1, Retinoic acid receptor RXR-alpha (Homo sapiens) (UniProt P19793)
T1 sequence (whole entry): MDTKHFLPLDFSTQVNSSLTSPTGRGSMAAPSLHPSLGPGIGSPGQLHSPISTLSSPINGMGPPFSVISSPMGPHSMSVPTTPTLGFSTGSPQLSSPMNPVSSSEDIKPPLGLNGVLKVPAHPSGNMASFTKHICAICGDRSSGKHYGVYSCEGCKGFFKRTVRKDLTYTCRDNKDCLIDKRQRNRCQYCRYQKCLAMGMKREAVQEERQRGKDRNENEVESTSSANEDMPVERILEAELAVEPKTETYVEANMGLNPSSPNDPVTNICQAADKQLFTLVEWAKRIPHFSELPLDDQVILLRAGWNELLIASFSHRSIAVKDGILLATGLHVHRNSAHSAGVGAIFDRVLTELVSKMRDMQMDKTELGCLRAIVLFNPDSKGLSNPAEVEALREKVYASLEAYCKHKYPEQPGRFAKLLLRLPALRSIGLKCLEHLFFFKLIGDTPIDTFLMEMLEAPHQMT
Test: Activation of human RXRalpha activity expressed in COS1 cells assessed as induction ratio at 50 uM after 12 hrs by RXRE-luciferase reporter gene assay relative to untreated control
Format: cell-based
Conditions: COS-1
Method in brief: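 COS-1 cells transiently co-transfected per well with 100 ng RXRE-firefly luciferase reporter, 50 ng human RXRα expression vector and 3 ng Renilla luciferase vector using Lipofectamine 2000 for 24 h, then exposed to compound for a further 12 h. Dual-luciferase read-out. Induction ratio taken at 50 µM test concentration.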

Ratio	Compound
< 1	Cn1c2c(c3ccccc3c1=O)C(=O)c1ccccc1-2
< 1	O=C1c2ccccc2-c2c1c1ccc(Br)cc1c(=O)n2CCCN1CCOCC1
< 1	NCCCn1c2c(c3ccc([N+](=O)[O-])cc3c1=O)C(=O)c1ccccc1-2
< 1	[N-]=[N+]=NCCn1c2c(c3ccc([N+](=O)[O-])cc3c1=O)C(=O)c1ccccc1-2
< 1	O=C1c2ccccc2-c2c1c1ccccc1c(=O)n2CCCn1ccnc1
< 1	Cn1c2c(c3ccc(CCCC(=O)O)cc3c1=O)C(=O)c1ccccc1-2
< 1	CC(=O)Nc1ccc2c3c(n(CCCO)c(=O)c2c1)-c1ccccc1C3=O
< 1	NCCCn1c2c(c3ccc(NC(=O)C(=O)O)cc3c1=O)C(=O)c1ccccc1-2
< 1	O=C1c2ccccc2-c2c1c1ccc([N+](=O)[O-])cc1c(=O)n2CCCCO
< 1	COc1ccc2c(c1)C(=O)c1c-2n(CCCN)c(=O)c2cc(OC)c(OC)cc12
< 1	Cn1c2c(c3ccc(I)cc3c1=O)C(=O)c1ccccc1-2
< 1	CN(C)c1ccc2c3c(n(CCCN)c(=O)c2c1)-c1ccccc1C3=O
< 1	O=C1c2ccccc2-c2c1c1ccccc1c(=O)n2CCCO
< 1	CNCCCn1c2c(c3ccc(N)cc3c1=O)C(O)c1ccccc1-2 (stereo not given)
< 1	COC(=O)Cc1ccc2c3c(n(C)c(=O)c2c1)-c1ccccc1C3=O
< 1	COC(=O)C#Cc1ccc2c3c(n(C)c(=O)c2c1)-c1ccccc1C3=O
< 1	Cn1c2c(c3ccc(NCC(=O)O)cc3c1=O)C(=O)c1ccccc1-2
< 1	O=C1c2ccccc2-c2c1c1ccc([N+](=O)[O-])cc1c(=O)n2CCCCl
< 1	Cc1ccc2c3c(n(C)c(=O)c2c1)-c1ccccc1C3=O
< 1	CN(C)c1ccc2c3c(n(CCCNC(=O)OC(C)(C)C)c(=O)c2c1)-c1ccccc1C3=O
< 1	O=C(O)CCn1c2c(c3ccc([N+](=O)[O-])cc3c1=O)C(=O)c1ccccc1-2
< 1	NCCCn1c2c(c3ccc(N)cc3c1=O)C(O)c1ccccc1-2 (stereo not given)

Ratio	Compound
< 1	NC(=O)CCn1c2c(c3ccccc3c1=O)C(=O)c1ccccc1-2
< 1	COc1ccc2c(c1)C(=O)c1c-2n(CCCN)c(=O)c2cc(N(C)C)ccc12
< 1	CC(=O)NCCCn1c2c(c3ccc([N+](=O)[O-])cc3c1=O)C(=O)c1ccccc1-2
< 1	Cn1c2c(c3ccc(NC(=O)C(=O)O)cc3c1=O)C(=O)c1ccccc1-2
< 1	COC(=O)c1ccc2c3c(n(CCCN4CCOCC4)c(=O)c2c1)-c1ccccc1C3=O
< 1	CCOC(CCn1c2c(c3ccc([N+](=O)[O-])cc3c1=O)C(=O)c1ccccc1-2)OCC
< 1	CCOC(=O)CNc1ccc2c3c(n(C)c(=O)c2c1)-c1ccccc1C3=O
< 1	COCCCn1c2c(c3ccc([N+](=O)[O-])cc3c1=O)C(=O)c1ccccc1-2
< 1	Nc1ccc2c3c(n(CCCCl)c(=O)c2c1)-c1ccccc1C3=O
< 1	Cn1c2c(c3ccc(C(N)=O)cc3c1=O)C(=O)c1ccccc1-2
< 1	COC(=O)C(=O)Nc1ccc2c3c(n(CCCN)c(=O)c2c1)-c1ccccc1C3=O
< 1	Cn1c2c(c3ccc(/C=C/C#N)cc3c1=O)C(=O)c1ccccc1-2
< 1	COC(=O)c1ccc2c3c(n(CCCn4ccnc4)c(=O)c2c1)-c1ccccc1C3=O
< 1	O=C1c2ccccc2-c2c1c1ccc(Br)cc1c(=O)n2CCCO
< 1	O=C1c2ccccc2-c2c1c1ccc(Br)cc1c(=O)n2CCCn1ccnc1
< 1	Cn1c2c(c3ccc(CC(=O)O)cc3c1=O)C(=O)c1ccccc1-2
< 1	COC(=O)CC(=O)Nc1ccc2c3c(n(C)c(=O)c2c1)-c1ccccc1C3=O
< 1	Cn1c2c(c3ccc(Br)cc3c1=O)C(=O)c1ccccc1-2
< 1	NCCCn1c2c(c3ccc(NC(=O)CCC(=O)O)cc3c1=O)C(=O)c1ccccc1-2
< 1	Nc1ccc2c3c(n(CCCO)c(=O)c2c1)-c1ccccc1C3O (stereo not given)
< 1	COC(CCn1c2c(c3ccc([N+](=O)[O-])cc3c1=O)C(=O)c1ccccc1-2)OC
< 1	COC(=O)c1ccc2c3c(n(C)c(=O)c2c1)-c1ccccc1C3=O

Ratio	Compound
< 1	N#Cc1ccc2c3c(n(CCCn4ccnc4)c(=O)c2c1)-c1ccccc1C3=O
< 1	COC(=O)CCC(=O)Nc1ccc2c3c(n(C)c(=O)c2c1)-c1ccccc1C3=O
< 1	NC(=O)CCn1c2c(c3ccc([N+](=O)[O-])cc3c1=O)C(=O)c1ccccc1-2
< 1	Cn1c2c(c3ccc(C(=O)O)cc3c1=O)C(=O)c1ccccc1-2
< 1	CN(C)CCCn1c2c(c3ccc([N+](=O)[O-])cc3c1=O)C(=O)c1ccccc1-2
< 1	NCCCn1c2c(c3ccc(NC(=O)CC(=O)O)cc3c1=O)C(=O)c1ccccc1-2
< 1	O=CCCn1c2c(c3ccc([N+](=O)[O-])cc3c1=O)C(=O)c1ccccc1-2
< 1	NCCCn1c2c(c3ccc(C(=O)O)cc3c1=O)C(=O)c1ccccc1-2
< 1	N#Cc1ccc2c3c(n(CCCN4CCOCC4)c(=O)c2c1)-c1ccccc1C3=O
< 1	CN(C)CCCn1c2c(c3ccc(C#N)cc3c1=O)C(=O)c1cc3c(cc1-2)OCO3
< 1	O=C(O)CCn1c2c(c3ccccc3c1=O)C(=O)c1ccccc1-2
< 1	Nc1ccc2c3c(n(CCCO)c(=O)c2c1)-c1ccccc1C3=O
< 1	Cn1c2c(c3ccc([N+](=O)[O-])cc3c1=O)C(=O)c1ccccc1-2
< 1	COC(=O)c1ccc2c3c(n(CCCN)c(=O)c2c1)-c1ccccc1C3=O
< 1	O=C1c2ccccc2-c2c1c1ccc([N+](=O)[O-])cc1c(=O)n2CCCBr
< 1	CNc1ccc2c3c(n(CCCNC(=O)OC(C)(C)C)c(=O)c2c1)-c1ccccc1C3O (stereo not given)
< 1	NCCCn1c2c(c3ccc(NC(=O)CCCCC(=O)O)cc3c1=O)C(=O)c1ccccc1-2
< 1	O=C1c2ccccc2-c2c1c1ccc([N+](=O)[O-])cc1c(=O)n2CCCO
< 1	Cn1c2c(c3ccc(/C=C/C(=O)O)cc3c1=O)C(=O)c1ccccc1-2
< 1	COC(=O)CCCC(=O)Nc1ccc2c3c(n(CCCN)c(=O)c2c1)-c1ccccc1C3=O
< 1	COC(=O)CCCCC(=O)Nc1ccc2c3c(n(C)c(=O)c2c1)-c1ccccc1C3=O
< 1	CC(C)(C)OC(=O)NCCCn1c2c(c3ccc(N)cc3c1=O)C(=O)c1ccccc1-2

Ratio	Compound
< 1	COC(=O)CCn1c2c(c3ccc(Br)cc3c1=O)C(=O)c1ccccc1-2
< 1	COCCCn1c2c(c3ccccc3c1=O)C(=O)c1ccccc1-2
< 1	COC(=O)CCCC(=O)Nc1ccc2c3c(n(C)c(=O)c2c1)-c1ccccc1C3=O
< 1	COC(=O)CCC(=O)Nc1ccc2c3c(n(CCCN)c(=O)c2c1)-c1ccccc1C3=O
< 1	[N-]=[N+]=NCCCn1c2c(c3ccc([N+](=O)[O-])cc3c1=O)C(=O)c1ccccc1-2
< 1	COC(=O)/C=C/c1ccc2c3c(n(CCCN)c(=O)c2c1)-c1ccccc1C3=O
< 1	CNCCCn1c2c(c3ccc([N+](=O)[O-])cc3c1=O)C(=O)c1ccccc1-2
< 1	CNc1ccc2c3c(n(CCCNC(=O)OC(C)(C)C)c(=O)c2c1)-c1ccccc1C3=O
< 1	Cn1c2c(c3ccc(Cl)cc3c1=O)C(=O)c1ccccc1-2
< 1	COC(=O)CCCc1ccc2c3c(n(C)c(=O)c2c1)-c1ccccc1C3=O
< 1	CC(=O)Nc1ccc2c3c(n(CCCCl)c(=O)c2c1)-c1ccccc1C3=O
< 1	COC(=O)C(=O)Nc1ccc2c3c(n(C)c(=O)c2c1)-c1ccccc1C3=O
< 1	Cn1c2c(c3ccc(C=O)cc3c1=O)C(=O)c1ccccc1-2
< 1	CC(C)(C)OC(=O)NCCCn1c2c(c3ccc([N+](=O)[O-])cc3c1=O)C(=O)c1ccccc1-2
< 1	CC(=O)Nc1ccc2c3c(n(CCCN=[N+]=[N-])c(=O)c2c1)-c1ccccc1C3=O
< 1	CCCCn1c2c(c3ccccc3c1=O)C(=O)c1ccccc1-2
< 1	COC(=O)CCCCC(=O)Nc1ccc2c3c(n(CCCN)c(=O)c2c1)-c1ccccc1C3=O
< 1	COC(=O)/C=C/c1ccc2c3c(n(C)c(=O)c2c1)-c1ccccc1C3=O
< 1	NCCCn1c2c(c3ccc(NC(=O)CCCC(=O)O)cc3c1=O)C(=O)c1ccccc1-2
< 1	Cn1c2c(c3ccc(NC(=O)CC(=O)O)cc3c1=O)C(=O)c1ccccc1-2
< 1	Cn1c2c(c3ccc(C#N)cc3c1=O)C(=O)c1ccccc1-2
< 1	CNc1ccc2c3c(n(CCCN)c(=O)c2c1)-c1ccccc1C3O (stereo not given)
